# Measurements pooled from the literature.
# Lines come from different studies, so protocols differ.
# Observed: metabolic stability
Compound,test system,conditions,half-life [min]
O=C(c1cc(-n2sc3ncccc3c2=O)ccc1Cl)N1CCOCC1,"human, liver microsomes",,> 120
C[C@]12CC[C@H]3[C@@H](CCC4=CC(=O)CC[C@@]43C)[C@@H]1CC[C@@H]2O,"human, liver microsomes",1 µM,14.9
CCCCCn1nc(C(=O)Nc2cccc3ccccc23)c2ccccc21,"male human, liver microsomes","1 µM, pH 7.4",1.7
N=c1c2c(-c3ccccc3)c(-c3ccccc3)n(Cc3ccccc3)c2ncn1[C@H]1CC[C@H](O)CC1,"human, liver S9",1 µM,> 120
Cc1cc(C)nc(Nc2ncc(C(=O)NCCc3c(C)[nH]c4ccccc34)cn2)c1,"human, liver microsomes",1 µM,28
CCCCCn1cc(C(=O)Nc2cccc3ccccc23)c2ccccc21,"male human, liver microsomes","1 µM, pH 7.4",2.3
CC(C)NCC(O)COc1cccc2ccccc12 (stereo not shown),"human, liver microsomes",2 µM,> 40
Cc1cnc(Nc2ccc(C(=O)NC3CCN(C(=O)COCCOCCOCC(=O)N4CCC(NC(=O)c5ccc(Nc6ncc(C)c(Nc7ccc(Cl)c(NS(=O)(=O)C(C)(C)C)c7)n6)cc5F)CC4)CC3)c(F)c2)nc1Nc1ccc(Cl)c(NS(=O)(=O)C(C)(C)C)c1,"human, liver microsomes",,3.6
CN(C)CCc1c[nH]c2ccccc12,"human, hepatocytes",0.6 µM,98.9
Cc1nc2c(=O)n(C)c(=O)nc-2n(C)n1,"human, liver microsomes",,> 186
CN1CCCCC1Cn1cc(C(=O)c2cc([N+](=O)[O-])ccc2I)c2ccccc21 (racemic),"human, liver microsomes",,5.9
NCCc1c[nH]c2ccc(O)cc12,"human, hepatocytes",5 µM,33
O=c1c2ccccc2sn1Cc1ccc(Cl)cc1,"human, liver microsomes",,300
CCCCCCCCCCCCCCCCCCCCOP(=O)(O)CO[C@H](C)Cn1cnc2c(N)ncnc21.N,"human, liver microsomes","3 µM, 30 min, pH 7.4",49
C=C1NC(=O)[C@H](C)N(O)C(=O)[C@H]([C@@H](O)C(N)=O)N(C)C(=O)[C@H](C)OC(=O)[C@@H]2C[C@H](C)CN2C1=O,"human, liver microsomes",,> 120
C#Cc1ccc2c(c1)C(c1ccccn1)=NCc1c(-c3cnco3)ncn1-2,"human, liver microsomes",,1500
